The target of assay [1] is T1, Muscarinic acetylcholine receptor M1 (Homo sapiens) (UniProt P11229).
T1 sequence (whole entry): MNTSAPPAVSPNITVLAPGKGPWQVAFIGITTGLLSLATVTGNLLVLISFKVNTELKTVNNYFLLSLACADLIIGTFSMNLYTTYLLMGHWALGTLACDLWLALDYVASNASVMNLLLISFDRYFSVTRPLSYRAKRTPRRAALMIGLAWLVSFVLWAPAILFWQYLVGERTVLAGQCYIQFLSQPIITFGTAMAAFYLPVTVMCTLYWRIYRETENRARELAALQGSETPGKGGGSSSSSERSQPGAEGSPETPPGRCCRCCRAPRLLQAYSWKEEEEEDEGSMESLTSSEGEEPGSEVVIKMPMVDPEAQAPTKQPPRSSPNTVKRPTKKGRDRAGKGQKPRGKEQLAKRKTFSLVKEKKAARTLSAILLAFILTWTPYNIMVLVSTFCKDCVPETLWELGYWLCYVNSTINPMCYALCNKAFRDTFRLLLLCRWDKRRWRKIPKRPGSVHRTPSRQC
Description: Cooperativity with NMS at human muscarinic acetylcholine receptor M1. The method in brief:
(§1)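 Equilibrium ³H-NMS binding in CHO membranes expressing human m1–m5 receptors was measured with and without ACh, alone and with three agent concentrations. Data were converted to affinity ratios, meaning apparent primary-ligand affinity with agent divided by affinity without it.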

The target of assay [2] is Muscarinic acetylcholine receptor M3 (Homo sapiens) (UniProt P20309). Nature of the assay: Binding affinity at the NMS liganded human muscarinic acetylcholine receptor M3 was estimated as log affinity (log1/M). The method in brief:
(§2)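 Equilibrium runs were ≥2 h with 2 × 10⁻⁴ M GTP and 0.1–0.7 nM ³H-NMS. Nonspecific binding was defined with 10⁻⁶ M QNB, and bound ligand was filtered and counted. Log affinities came from semiquantitative plus off-rate, quantitative equilibrium, or nonequilibrium assays, fitted by nonlinear least squares to the allosteric ternary complex model.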

In assay [3] the target is T2, Muscarinic acetylcholine receptor M2 (Homo sapiens) (UniProt P08172).
T2 sequence (whole entry): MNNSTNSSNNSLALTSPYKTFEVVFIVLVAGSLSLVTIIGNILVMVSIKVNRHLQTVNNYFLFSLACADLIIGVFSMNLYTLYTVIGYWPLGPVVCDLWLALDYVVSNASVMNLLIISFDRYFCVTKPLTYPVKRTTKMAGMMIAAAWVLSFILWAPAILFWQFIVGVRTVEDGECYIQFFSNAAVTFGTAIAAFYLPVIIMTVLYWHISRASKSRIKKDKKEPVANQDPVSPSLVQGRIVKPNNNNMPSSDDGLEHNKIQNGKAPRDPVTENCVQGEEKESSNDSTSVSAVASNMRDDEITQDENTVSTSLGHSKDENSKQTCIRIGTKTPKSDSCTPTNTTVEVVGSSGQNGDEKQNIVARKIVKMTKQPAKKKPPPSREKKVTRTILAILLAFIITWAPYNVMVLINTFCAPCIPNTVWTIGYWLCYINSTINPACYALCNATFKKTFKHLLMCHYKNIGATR
Nature of the assay: Cooperativity with NMS at human muscarinic acetylcholine receptor M2. In short, it runs like this:
as §1

Assay [4] has as its target T1, Muscarinic acetylcholine receptor M1 (Homo sapiens). Description: Binding affinity at the unliganded human muscarinic acetylcholine receptor M1 was estimated as log affinity (log1/M). The method in brief: as §2
Assay [5] addresses T3, Muscarinic acetylcholine receptor M4 (Homo sapiens) (UniProt P08173).
T3 sequence (whole entry): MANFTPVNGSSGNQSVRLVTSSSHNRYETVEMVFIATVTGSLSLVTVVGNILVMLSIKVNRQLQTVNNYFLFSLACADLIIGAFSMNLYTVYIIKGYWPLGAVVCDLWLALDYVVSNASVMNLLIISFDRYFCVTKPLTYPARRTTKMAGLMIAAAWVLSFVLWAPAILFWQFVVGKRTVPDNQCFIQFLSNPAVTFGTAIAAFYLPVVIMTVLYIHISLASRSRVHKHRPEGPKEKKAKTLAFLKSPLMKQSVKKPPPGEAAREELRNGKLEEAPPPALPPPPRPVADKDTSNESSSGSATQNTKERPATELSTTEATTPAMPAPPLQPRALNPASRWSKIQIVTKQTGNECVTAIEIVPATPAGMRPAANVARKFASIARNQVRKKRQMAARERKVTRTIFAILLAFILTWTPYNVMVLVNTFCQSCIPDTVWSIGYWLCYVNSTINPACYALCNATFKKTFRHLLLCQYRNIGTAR
Description: Binding affinity at the unliganded human muscarinic acetylcholine receptor M4 was estimated as log affinity (log1/M). The method in brief: as §2

In assay [6] the target is Muscarinic acetylcholine receptor M3 (Homo sapiens) (UniProt P20309). Description: Binding affinity at the unliganded human muscarinic acetylcholine receptor M3 was estimated as log affinity (log1/M). The method in brief:
as §2

Assay [7] addresses T3, Muscarinic acetylcholine receptor M4 (Homo sapiens). Nature of the assay: Binding affinity at the NMS liganded human muscarinic acetylcholine receptor M4 was estimated as log affinity (log1/M). In short, it runs like this: as §2
Assay [8] has as its target T1, Muscarinic acetylcholine receptor M1 (Homo sapiens). Description: Cooperativity with acetylcholine at human muscarinic acetylcholine receptor M1. In short, it runs like this: as §1
For assay [9], the target named is T3, Muscarinic acetylcholine receptor M4 (Homo sapiens). Description: Cooperativity with acetylcholine at human muscarinic acetylcholine receptor M4. The method in brief: as §1
Assay [10] deals with T2, Muscarinic acetylcholine receptor M2 (Homo sapiens). Nature of the assay: Cooperativity with acetylcholine at human muscarinic acetylcholine receptor M2. The method in brief:
as §1

Assay [11] shares this target. Description: Binding affinity at the unliganded human muscarinic acetylcholine receptor M2 was estimated as log affinity (log1/M). In short, it runs like this:
as §2

Assay [12] deals with Muscarinic acetylcholine receptor M3 (Homo sapiens) (UniProt P20309). Description: Cooperativity with NMS at human muscarinic acetylcholine receptor M3. In short, it runs like this:
as §1

Assay [13] has the same target. Nature of the assay: Cooperativity with acetylcholine at human muscarinic acetylcholine receptor M3. The method in brief: as §1
Assay [14] addresses T3, Muscarinic acetylcholine receptor M4 (Homo sapiens). Nature of the assay: Cooperativity with NMS at human muscarinic acetylcholine receptor M4. The method in brief:
as §1

Assay [15] has as its target T1, Muscarinic acetylcholine receptor M1 (Homo sapiens). Nature of the assay: Binding affinity at the NMS liganded human muscarinic acetylcholine receptor M1 was estimated as log affinity (log1/M). In short, it runs like this: as §2
Assay [16] has as its target T2, Muscarinic acetylcholine receptor M2 (Homo sapiens). Description: Binding affinity at the NMS liganded human muscarinic acetylcholine receptor M2 was estimated as log affinity (log1/M). In short, it runs like this: as §2

This is an account of results in ChEMBL document CHEMBL1132569.

Muscarinic acetylcholine receptor M3 (Homo sapiens), sequence (P20309 whole entry, looked up): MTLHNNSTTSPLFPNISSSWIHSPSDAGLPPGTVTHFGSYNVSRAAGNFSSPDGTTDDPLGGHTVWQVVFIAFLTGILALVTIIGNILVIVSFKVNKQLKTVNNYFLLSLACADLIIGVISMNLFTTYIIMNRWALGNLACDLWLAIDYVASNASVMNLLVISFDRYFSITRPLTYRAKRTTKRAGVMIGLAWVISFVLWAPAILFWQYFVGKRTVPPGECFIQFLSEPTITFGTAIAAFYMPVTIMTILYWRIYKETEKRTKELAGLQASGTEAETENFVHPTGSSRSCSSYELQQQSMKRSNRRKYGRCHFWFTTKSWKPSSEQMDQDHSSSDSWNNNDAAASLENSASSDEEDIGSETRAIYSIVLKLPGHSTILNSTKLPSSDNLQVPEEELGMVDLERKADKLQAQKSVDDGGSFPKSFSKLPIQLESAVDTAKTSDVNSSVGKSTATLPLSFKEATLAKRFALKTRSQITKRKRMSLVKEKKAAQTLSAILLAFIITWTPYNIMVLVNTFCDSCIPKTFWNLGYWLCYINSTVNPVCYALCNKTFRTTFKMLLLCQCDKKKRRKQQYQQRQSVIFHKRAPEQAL

Take `O=C1C[C@@H]2OCC=C3C[N+]4(CCc5ccccc5)CC[C@]56c7ccccc7N1[C@H]5[C@H]2[C@H]3C[C@@H]64` (stereo not given in full): the Cooperativity was 1.19 in assay [1]; over 2 in assay [3]; under 0.2 in assay [8]; under 0.2 in assay [9]; under 0.2 in [10]; 0.8 in assay [12]. For the same compound, the Cooperativity in assay [13] was under 0.2; in assay [14], 2. The Affinity in assay [2] was 4.6; in assay [4], 4.9; in assay [5], 5.2; in assay [6], 4.8; in [7], 5.5; in assay [11], 5.3. The results for the Affinity in [15] and in assay [16] were 4.9 and 5.7, respectively.

`C#CC[N+]12CC[C@@]34c5ccccc5N5C(=O)C[C@@H]6OCC=C(C1)[C@H](C[C@@H]32)[C@@H]6[C@H]54` (stereo not given in full): the Cooperativity in assay [1] was 0.8; in assay [3], 2; in [8], under 0.2; in assay [9] it was 0.8; in assay [10], under 0.2; in [12] it was 0.8. Moreover, the Cooperativity in assay [13] was under 0.2; in [14], 2. Moreover, the Affinity in assay [2] was 4.5; in assay [4], 5.2; in [5], 4.8; in assay [6], 4.7; in [7], 5; in assay [11] it was 5.2. For the same compound, the results for the Affinity in assay [15] and in assay [16] were 4.7 and 5.4, respectively.

For the compound `CCC[N+]12CC[C@@]34c5ccccc5N5C(=O)C[C@@H]6OCC=C(C1)[C@H](C[C@@H]32)[C@@H]6[C@H]54` (stereo not given in full), the Cooperativity was 0.8 in assay [1]; 2 in assay [3]; under 0.2 in [8]; under 0.2 in assay [9]; under 0.2 in [10]; 0.8 in assay [12]. Also, the values for the Cooperativity in assay [13] and in [14] were under 0.2 and 0.8, respectively. The Affinity was 4.5 in [2]; 5.2 in assay [4]; 5.2 in assay [5]; 5 in [6]; 4.9 in assay [7]; 5.2 in assay [11]. Also, the figures for the Affinity in assay [15] and in [16] were 4.8 and 5.5, respectively.

As to `O=C1C[C@@H]2OCC=C3C[N+]4(Cc5ccc(-c6ccccc6)cc5)CC[C@]56c7ccccc7N1[C@H]5[C@H]2[C@H]3C[C@@H]64` (stereo not given in full), the Cooperativity in assay [1] is 0.8; in assay [3], over 2; in [8], under 0.2; in [9] it was 0.8; in assay [10], under 0.2; in assay [12] it was 1.19. Also, the values for the Cooperativity in assay [13] and in assay [14] were under 0.2 and 2, respectively. Further, the Affinity in assay [2] was 5.7; in assay [4] it was 5.7; in assay [6] it was 5.6; in assay [7] it was 6.3; in assay [11] it was 5.6; in [15], 5.3. Also, the Affinity in [16] is 5.9.

With `CC[N+]12CC[C@@]34c5ccccc5N5C(=O)C[C@@H]6OCC=C(C1)[C@H](C[C@@H]32)[C@@H]6[C@H]54` (stereo not given in full), the Cooperativity in [1] is 2; in [3], over 2; in assay [8], 0.8; in [9], under 0.2; in assay [10] it was under 0.2; in assay [12] it was 1.19. Further, the results for the Cooperativity in assay [13] and in [14] were 0.8 and over 2, respectively. Further, the Affinity in [2] was 4.2; in assay [4], under 4.5; in [5] it was 4.3; in assay [6], 4.2; in assay [7], 4.9; in [11], 4.7. The Affinity in assay [15] was 4.6; in assay [16] it was 5.2.

Turning to `N[N+]12CC[C@@]34c5ccccc5N5C(=O)C[C@@H]6OCC=C(C1)[C@H](C[C@@H]32)[C@@H]6[C@H]54` (stereo not given in full), the Cooperativity in assay [1] was 2; in assay [3], over 2; in assay [8], 0.8; in [9], 0.8; in assay [10] it was 0.8; in [12] it was 2. The Cooperativity was 0.8 in assay [13] and over 2 in assay [14]. Moreover, the Affinity in assay [2] was 4.5; in assay [4] it was 4.3; in assay [5], under 4.4; in [6], under 4.4; in assay [7] it was 4.9; in [11], under 4.8. Also, the Affinity in assay [15] is 4.7; in assay [16], 5.4.

With `O=C1C[C@@H]2OCC=C3CN4CC[C@]56c7ccccc7N1[C@H]5[C@H]2[C@H]3C[C@H]46`, the Cooperativity was over 2 in [3], 0.8 in [9], under 0.2 in assay [10] and 2 in assay [14]. For the same compound, the Affinity in [5] is 5; in [7], 5.2; in [11] it was 5; in [16], 5.3.

On to `O=C1C[C@@H]2OCC=C3C[N+]4([O-])CC[C@]56c7ccccc7N1[C@H]5[C@H]2[C@H]3C[C@@H]64` (stereo not given in full), for which the Cooperativity in assay [1] was 2; in assay [3], over 2; in [8] it was 0.8; in [9] it was 0.8; in assay [10] it was 0.8; in assay [12] it was 2. Also, the figures for the Cooperativity in [13] and in assay [14] were 0.8 and 2, respectively. Moreover, the Affinity was 3.9 in assay [2]; under 3.6 in [4]; under 3.8 in assay [5]; under 3.9 in assay [6]; 4.1 in assay [7]; under 4.1 in [11]. In addition, the Affinity in [15] is 3.8; in assay [16], 4.4.

Consider `O=C1C[C@@H]2OCC=C3C[N+]4(Cc5ccccc5)CC[C@]56c7ccccc7N1[C@H]5[C@H]2[C@H]3C[C@@H]64` (stereo not given in full), for which the Cooperativity in assay [1] is 2; in [3] it was over 2; in [8], under 0.2; in assay [9], 0.8; in assay [10], under 0.2; in assay [12], 2. Further, the Cooperativity in assay [13] came to 0.8; in assay [14] it was 2. For the same compound, the Affinity in [2] was 5.3; in assay [4], under 5; in [5], under 5.3; in assay [6], under 5.2; in assay [7], 5.6; in [11] it was 5.3. Also, the values for the Affinity in assay [15] and in assay [16] were 5.2 and 6.3, respectively.
